Assay outcomes from PubChem.
The list is not random: actives were taken first. Their share in the collection is about 4.4%.
MPTP block: permeability transition pore inhibition | isolated mouse mitochondria, Ca2+ swelling absorbance, 30 min | inhibition, % at 10 µM | 360,000 tested, 1.4% active;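 active = inhibition of 50% or more, scaled per plate between neutral and stimulator controls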;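 note: 0% = DMSO wells given calcium and 100% = 1 mM EGTA wells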
GRIN3A LBD mod: NR3A (human) ligand-binding domain modulation | NR3A LBD differential scanning fluorimetry, Tm shift; 0% = protein alone, 100% = glycine-bound protein | Tm shift relative to glycine control, % at 25 µM | 340,000 tested, 2.5% active;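 active = melting temperature shift of at least 10% of the positive control shift, at one fixed dose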
SENP1 FRET inh: inhibitors of human SENP1 SUMO protease catalytic domain. Q9P0U3. recombinant SENP1 catalytic domain, CyPet-SUMO1-YPet FRET cleavage. inhibition, % at 10 µM. 360,000 tested, 0.21% active. AID 624204;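 active = inhibition at least 30% at 10 µM, raw YFP signal under a set limit, fluorescence ratio 0.5 to 1.5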;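 note: 0% = enzyme with DMSO and 100% = no enzyme wells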
Target sequence (Q9P0U3 419-644 limits assumed): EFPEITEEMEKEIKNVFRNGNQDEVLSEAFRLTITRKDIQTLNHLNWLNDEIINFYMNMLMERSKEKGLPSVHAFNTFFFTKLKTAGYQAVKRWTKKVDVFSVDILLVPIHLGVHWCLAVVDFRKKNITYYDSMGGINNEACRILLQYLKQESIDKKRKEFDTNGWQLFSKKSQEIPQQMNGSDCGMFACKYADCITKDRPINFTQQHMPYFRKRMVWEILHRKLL
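Test system: human SENP1 catalytic domain; medium: Tris pH 8 buffer plus EDTA, NaCl, BME, BSA, NP40, catalase; incubation: 50 min reaction at room temperature; technique: FRET, CFP and YFP emission; controls: no-enzyme low control and enzyme-plus-DMSO high control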
EBI2 antag: EBI2 (human) antagonism | EBI2 beta-arrestin recruitment, luminescence, 7a,25-OHC stimulated | inhibition, % at 5 µM | 360,000 tested, 0.81% active | AID 651636; in the data active = inhibition above about 38%;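 note: enzyme fragment complementation signal reports receptor beta-arrestin coupling in cells; 0% = agonist plus DMSO wells and 100% = wells without agonist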
Target sequence (P32249 whole entry, looked up, the tested form may be a part): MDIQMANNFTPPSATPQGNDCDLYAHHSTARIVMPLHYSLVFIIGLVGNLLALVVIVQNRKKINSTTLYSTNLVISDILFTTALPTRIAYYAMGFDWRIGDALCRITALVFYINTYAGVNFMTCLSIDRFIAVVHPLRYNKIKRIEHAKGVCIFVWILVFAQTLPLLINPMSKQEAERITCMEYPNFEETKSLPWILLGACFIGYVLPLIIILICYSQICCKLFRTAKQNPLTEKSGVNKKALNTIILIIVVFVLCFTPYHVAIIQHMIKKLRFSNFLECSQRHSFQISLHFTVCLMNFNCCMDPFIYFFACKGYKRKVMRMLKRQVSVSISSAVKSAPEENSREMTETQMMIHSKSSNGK
Numbers without * were called inactive; x = no result given.

SMILES | MPTP block | GRIN3A LBD mod | SENP1 FRET inh | EBI2 antag
O=C(c1cccc(OC2CCN(Cc3ccc(F)cc3Cl)CC2)c1)N1CCCC1 | 0 | 7 | -4 | 3
Cc1ccc(NC(=O)c2cc(N3C(=O)C=CC3=O)ccc2N2CCOCC2)cc1Cl | 46 | 6 | 2 | -3
CCO[C@@H]1OC(C(N)=O)=C[C@H](c2cn(C(C)=O)c3ccccc23)[C@H]1CCCO | -1 | -1 | 1 | -3
COc1ccccc1-c1cnc(C(O)c2ccc(Cl)c(Cl)c2)[nH]1 (stereo not drawn) | 4 | x | -2 | 4
C[C@@H]1CN([C@H](C)CO)C(=O)CCCn2nncc2CO[C@H]1CN(C)C(=O)Nc1cccc2ccccc12 | -2 | x | -1 | -6
CCSc1cc(N2CCCC2)nc(-c2ccc(C)cc2)n1 | 23 | 15* | 1 | -15
CN(C)S(=O)(=O)c1ccc(NC(=O)c2ccc3ncsc3c2)cc1 | x | 17* | x | x
O=C(O)c1cc(S(=O)(=O)N(Cc2ccccc2)c2ccc(Cl)cc2)ccc1Cl | 2 | 39* | 1 | 10
CCOC(=O)/C(=C\c1ccc(OC(F)F)cc1)C1=Nn2c(nnc2-c2ccc(Cl)cc2)SC1 | 2 | -1 | -1 | 54*
O=C(CN1C(=O)C(=O)N(CCC2=CCCCC2)C1=O)c1c[nH]c2ccccc12 | 1 | 30* | -3 | 0
CC(C)CC1=NN(C(=O)c2ccncc2)C(O)(C(F)(F)F)C1 (stereo not drawn) | 37 | -4 | 1 | 3
NC(=S)N/N=C/c1ccc(C23CC4CC(CC(C4)C2)C3)cc1 | x | 10* | x | x
CNC(=O)CC1C(=O)N(Cc2ccccc2)C(=S)N1NC(=O)c1cccc(F)c1 (stereo not drawn) | -1 | 14* | 2 | -5
CCOC(=O)C(=O)NC12CC3CC(CC(C3)C1)C2 | 6 | 11* | 1 | -18
CCOC(=O)c1ccc(S(=O)(=O)NNC(=O)COc2ccc(C)cc2)cc1 | 0 | -3 | -2 | -8
C/C(=N\N=C(/N)SC1CC(=O)N(c2ccc(Cl)cc2)C1=O)c1cccs1 (stereo not drawn) | 2 | 18* | 2 | 1
Cc1ccc(-c2n[nH]c(=S)n2/N=C/c2sccc2C)cc1 | 3 | 15* | 1 | 4
CC(C)NC(=O)c1ccc(N(Cc2ccc(Cl)cc2)S(C)(=O)=O)cc1 | 1 | -1 | 0 | -7
O=C(N/N=C/c1ccc([N+](=O)[O-])cc1)c1ccccc1OCc1ccccc1 | 2 | -11 | 0 | 29
COc1cc2c(cc1OC)C(c1ccc(-c3ccc(Cl)c(Cl)c3)o1)=NCC2 | 7 | -10 | -12 | 66*
COc1ccccc1Nc1ccc(Nc2ccccc2OC)nn1 | 4 | 12* | -1 | 4
O=C(Cc1ccon1)c1ccc(O)cc1O | -1 | 0 | -1 | -8
CC(=O)Nc1ccc(-c2csc(NC(=O)C3CSC4(C)CCC(=O)N34)n2)cc1 (stereo not drawn) | -3 | 3 | -5 | 7
Cc1cccc(C(=O)Nc2ccc(C(=O)/C=C/c3ccncc3)cc2)c1 | 4 | 16* | 3 | 41
Cc1cn(-c2cccnc2)c(C)c1CNC[C@H]1O[C@@H](n2cnc3c(N)ncnc32)[C@H](O)[C@@H]1O | 0 | 3 | -8 | -6
SMILES | MPTP block | GRIN3A LBD mod | SENP1 FRET inh | EBI2 antag
COc1ccc(COC(=O)CNC(=O)C2CCCCC2)cc1F | -1 | 2 | 2 | -5
COC1=CC(=O)C(O)=C(CCCCCCC/C=C/CCCCCCCC2=C(O)C(=O)C=C(OC)C2=O)C1=O | 8 | 25* | 9 | -5
CCN1C(=O)/C(=C\c2nc3ccccc3c(=O)n2CC)c2ccccc21 | 2 | 1 | -1 | 28
Cc1cc(NC(=O)c2ccc3c(c2)C(=O)N(C2CCCCC2)C3=O)no1 | -6 | -1 | 2 | -13
Cc1n[nH]c(C)c1S(=O)(=O)N1CCOCC1 | -4 | 14* | -1 | -8
COc1ccc(C(c2c(C)[nH]n(C(N)=S)c2=O)C(C#N)C#N)cc1 (stereo not drawn) | -13 | -1 | -2 | -9
COc1ccc(OCCCC(=O)Nc2cccc([N+](=O)[O-])c2)cc1 | 10 | 16* | -1 | 0
Oc1cccc(C2c3[nH]c4ccccc4c3CCN2Cc2ccc3c(c2)CCO3)c1 (stereo not drawn) | 3 | 11* | -39 | 3
CCc1cccc(CC)c1NC(=O)CO/N=C(\N)CC(=O)NC1CCCCC1 | 1 | 0 | 9 | 0
NC(=O)c1cccc(NC(=O)Nc2ccc(Cl)cc2)c1 | 12 | 24* | 1 | 1
COc1ccc(/C(N)=N/OC(=O)c2c(-c3ccccc3Cl)noc2C)cc1OC | 1 | 18* | 2 | 1
COc1ccc(CNc2nc3ccccc3s2)cc1OC | 1 | 0 | 0 | 3
O=C(NCc1ccccc1F)C1CCCN(C(=O)Nc2ccc(F)cc2)C1 (stereo not drawn) | 0 | 2 | 3 | 16
CC(=O)c1ccc(NC(=O)CCC(=O)OCC(=O)c2cccc([N+](=O)[O-])c2)cc1 | -1 | 62* | 0 | 2
COc1ccc(CN2C(=O)C(C)Nc3ncnc(N4CCN(c5ccccn5)CC4)c32)cc1 (stereo not drawn) | 0 | 3 | -1 | 62*
Cc1nc(NC(=O)/C=C/c2ccccc2)sc1C(=O)Nc1ccccc1Cl | 1 | -1 | 1 | -3
O=S(=O)(c1ccc(Br)cc1)N1CCN(c2cc(-c3ccccc3)nc3ncnn23)CC1 | 1 | 1 | 1 | 24
COc1ccccc1NC(=O)Nc1nc(CC(=O)Nc2ccc(F)cc2)cs1 | 3 | 33* | 2 | 5
CCOc1ccc(-c2cccc(NS(=O)(=O)c3cc([N+](=O)[O-])ccc3C)c2)nn1 | 1 | 11* | 3 | -1
Cc1noc(C)c1S(=O)(=O)N(C)C[C@H]1Oc2c(NC(=O)Nc3ccc(C(F)(F)F)cc3)cccc2C(=O)N([C@H](C)CO)C[C@@H]1C | -2 | 11* | 1 | 9
CC(C)N(C(=O)/C=C/c1cccc([N+](=O)[O-])c1)C(C)C | -1 | -1 | 2 | 12
COc1ccc(CN2C(=O)[C@@H]3Cc4c([nH]c5ccccc45)C(C)(C)N3C2=O)cc1 | -1 | 12* | -9 | 19
COc1ccc(/C=N/NC(=O)c2ccc3nc[nH]c3c2)cc1 | 0 | 15* | 2 | -14
CCCCNS(=O)(=O)c1ccc(NC(=O)C2c3ccccc3Oc3ccccc32)cc1 | 13 | 19* | 2 | 9
COc1ccc(NC(=O)c2ccc(S(=O)(=O)N(C)C)cc2)cc1OC | 1 | 20* | 0 | -6
O=C(Nc1ccc(Br)cc1F)c1ccc2c(c1)N(Cc1ccccc1)C(=O)CS2=O (stereo not drawn) | 0 | 14* | 2 | 6
